Calls of active or inactive are those of the source. Rule as the data show it, unless noted: active = inhibition above about 30%; inactive = the rest.
How the values were obtained:
[1] = Her2 expression decrease, cell viability multiplex – SKBR3 breast tumor cells, AlphaScreen, ATP viability, primary screen (AID 461;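 active = Her2 level under about 52% in both replicate screens, with viability over 70% of control, limit read from the data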;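 as to Her2 level: lower value means less Her2 protein in the cells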;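 as to viability: percent of carrier control wells set as 100% viability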); details: SKBR3 Her2 protein level, 18-24 h, measured here: SKBR3 viability, ATP luminescence, at 10 µM
[2] = target: Receptor tyrosine-protein kinase erbB-2 (Homo sapiens) (UniProt P04626); experiment: as above; details: 18-24 h, at 10 µM, stronger effect = lower value
[3] = reduced viability of SK-BR-3 breast cancer cells – cell-based, 24 h, human, pilot screen (AID 572;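 active = viability at or below 10% of carrier control in both of two separate runs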;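 also: compound exposure lasted between 18 and 24 h rather than exactly 24 h; 100% = carrier-treated control wells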); details: SK-BR-3 viability, CellTiter-Glo luminescence, at 10 µM, stronger effect = lower value
[4] = HUVEC growth inhibition – cell-based, human, primary screen (AID 575;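 active = viability at or below 30% in both replicate assays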;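 also: 100% = median of untreated cell wells with 0.1% DMSO on each plate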); details: HUVEC proliferation, CellTiter-Glo luminescence, 72 h; at 10 µM; stronger effect = lower value
Outline: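 Assay system: primary human umbilical vein endothelial cells / Buffer or medium: endothelial basal medium with 2% FBS plus growth supplements / Compound dosing: one dose, 10 µM final, 0.1% DMSO / Timing: 72 h treatment at 37 °C / Signal: CTG luminescence / Benchmarks: 32 DMSO-only cell-control wells (high), 32 MePR drug-control wells (low) per plate / Plate: collagen-coated 384-well format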

[5] = H69AR cell proliferation blockers – human, duplicate replicates, primary screen (AID 580;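 active = viability at or under a set limit in both replicates, limit being median viability minus 3 SD, cut at about 48% in these data, passing the limit was not always enough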;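 also: 100% = mean luminescence of untreated wells and 0% = no signal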); details: H69AR lung tumor cells viability, ATP luminescence, 72 h; at 10 µM; stronger effect = lower value
[6] = MRP1 drug-resistance reversers in H69AR cells – cell-based, doxorubicin co-treatment, pilot screen (AID 601;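 active = viability loss from added drug above about 55%, and viability with drug at most 40%, in both replicates, limit read from the data, passing the limit was not always enough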); details: CellTiter-Glo, 72 h, at 10 µM; for differential viability (reversal): stronger effect = higher value
[7] = yeast transport mutant growth inhibition pilot in 384-well plates, post-Golgi transport modulator project (AID 636; in the data active = inhibition above about 31%); details: absorbance 615 nm, about 18 h, stronger effect = higher value
[8] = growth suppression of yeast trafficking mutant, preliminary HTS, modulators of trafficking downstream of Golgi apparatus project, 1536-format plate, OD 615 nm (AID 637); details: yeast transport mutant growth, absorbance 615 nm, 18 h; stronger effect = higher value
[9] = H69AR cells + 2 uM doxorubicin, measured here: viability with 2 uM doxorubicin, stronger effect = lower value
[10] = H69AR cells, compound alone cytotoxicity

Chain of Receptor tyrosine-protein kinase erbB-2 (Homo sapiens) (P04626 whole entry, looked up): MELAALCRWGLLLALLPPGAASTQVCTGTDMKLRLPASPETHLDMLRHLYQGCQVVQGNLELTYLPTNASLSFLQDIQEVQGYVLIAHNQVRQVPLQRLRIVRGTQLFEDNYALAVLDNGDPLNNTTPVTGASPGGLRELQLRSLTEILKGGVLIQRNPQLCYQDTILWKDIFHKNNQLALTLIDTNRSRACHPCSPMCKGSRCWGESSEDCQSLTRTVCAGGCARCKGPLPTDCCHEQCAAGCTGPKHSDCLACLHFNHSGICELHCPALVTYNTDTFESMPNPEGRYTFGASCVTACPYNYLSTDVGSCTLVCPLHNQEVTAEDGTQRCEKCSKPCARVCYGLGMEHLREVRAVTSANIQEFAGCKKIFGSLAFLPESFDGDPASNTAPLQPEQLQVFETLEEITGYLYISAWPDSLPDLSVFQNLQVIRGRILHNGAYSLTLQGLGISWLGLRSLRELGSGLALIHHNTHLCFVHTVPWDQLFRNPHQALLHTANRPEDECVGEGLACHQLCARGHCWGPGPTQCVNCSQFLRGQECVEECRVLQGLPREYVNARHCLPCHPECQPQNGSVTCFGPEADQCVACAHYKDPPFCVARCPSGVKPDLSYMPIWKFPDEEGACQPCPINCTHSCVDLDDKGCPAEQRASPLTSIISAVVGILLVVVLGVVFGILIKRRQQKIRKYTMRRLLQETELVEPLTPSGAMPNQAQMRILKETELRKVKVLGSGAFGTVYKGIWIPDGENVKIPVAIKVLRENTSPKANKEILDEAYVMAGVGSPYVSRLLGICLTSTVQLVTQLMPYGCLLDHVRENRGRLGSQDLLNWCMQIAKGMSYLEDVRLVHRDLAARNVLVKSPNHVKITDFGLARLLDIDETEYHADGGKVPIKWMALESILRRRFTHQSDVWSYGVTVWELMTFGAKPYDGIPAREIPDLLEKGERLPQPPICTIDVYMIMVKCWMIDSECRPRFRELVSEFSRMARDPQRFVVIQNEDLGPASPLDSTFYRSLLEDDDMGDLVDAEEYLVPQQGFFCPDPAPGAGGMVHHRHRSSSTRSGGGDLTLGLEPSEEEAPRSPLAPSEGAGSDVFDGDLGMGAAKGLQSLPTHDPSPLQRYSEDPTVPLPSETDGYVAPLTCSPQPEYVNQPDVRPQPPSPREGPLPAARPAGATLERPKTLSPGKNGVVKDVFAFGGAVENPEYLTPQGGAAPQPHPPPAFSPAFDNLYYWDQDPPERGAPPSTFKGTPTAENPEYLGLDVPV

Row | Compound | viability [1] [%] | Her2 level [2] | viability [3] | viability [4] | viability [5] | differential viability (reversal) ([6]; H69AR cells + 2 uM doxorubicin) | viability [6, 9] [%] | viability [6, 10] [%] | inhibition [7] | inhibition [8]
1 | Cc1ccc2c(c1)sc1ncc(NC(=O)c3ccccc3)c(=O)n12 | 88.5 | 87% (inactive) | 88.5% (inactive) | 114% (inactive) | 91.7% (inactive) | 3.43% (inactive) | 88.3 | 91.7 | -0.67% (inactive) | 0.66% (inactive)
2 | Cc1ccc(N2C(N)=NC(N)=NC23CCCC3)c(C)c1 | 98.5 | 95% (inactive) | 98.5% (inactive) | 99.8% (inactive) | 106% (inactive) | 20.6% (inactive) | 85 | 106 | -4.68% (inactive) | 1.11% (inactive)
3 | CC(=O)c1c(C)[nH]c(C(=O)OCc2nnc(-c3ccccc3)o2)c1C | 92 | 96.5% (inactive) | 92% (inactive) | 70.4% (inactive) | 72.6% (inactive) | -5.71% (inactive) | 78.3 | 72.6 | 0% (inactive) | 26.7% (inactive)
4 | CCSc1nc2c(c(=O)n(C)c(=O)n2C)n1Cc1ccc(Cl)cc1 | 70.5 | 71% (inactive) | 70.5% (inactive) | 63.2% (inactive) | 83% (inactive) | -4.85% (inactive) | 87.9 | 83 | -0.92% (inactive) | 2.36% (inactive)
5 | COC(=O)c1ccnc(/C=N/O)c1 | 95 | 76% (inactive) | 95% (inactive) | 99.8% (inactive) | 88.1% (inactive) | 7.13% (inactive) | 81 | 88.1 | -3.92% (inactive) | 2.7% (inactive)
6 | COc1ccc(C2C(C(C)=O)=C(O)C(=O)N2C)c(OC)c1 (stereo not given) | 102 | 104% (inactive) | 102% (inactive) | 109% (inactive) | 114% (inactive) | 22.1% (inactive) | 91.7 | 114 | 1.3% (inactive) | -0.83% (inactive)
7 | CN(Cc1ccccc1)Cc1nc2c([nH]1)c(=O)[nH]c(=O)n2C | 92 | 90.5% (inactive) | 92% (inactive) | 79.2% (inactive) | 90.9% (inactive) | 8.36% (inactive) | 82.6 | 90.9 | -3.6% (inactive) | -1.31% (inactive)
8 | COc1cccc(C2CC(c3ccccc3)n3ncnc3N2)c1 (stereo not given) | 87 | 112% (inactive) | 87% (inactive) | 93.5% (inactive) | 90.2% (inactive) | 10.2% (inactive) | 80 | 90.2 | 2.82% (inactive) | 3.67% (inactive)
9 | COC(=O)c1[nH]c(C)c(/C(O)=C2\C(=O)C(=O)N(CCN(C)C)C2c2ccccc2OC)c1C (stereo not given) | 88 | 114% (inactive) | 88% (inactive) | 79% (inactive) | 84.3% (inactive) | 1.34% (inactive) | 82.9 | 84.3 | -6.89% (inactive) | -1.5% (inactive)
10 | CCC(=O)Nc1cc(C)c(NC(=O)C23CC4CC(CC(C4)C2)C3)cn1 | 106 | 85% (inactive) | 106% (inactive) | 84.9% (inactive) | 107% (inactive) | 8.51% (inactive) | 98 | 107 | -3.65% (inactive) | -2.62% (inactive)
11 | O=C(NCc1ccccc1)N[C@@H](Cc1ccccc1)C(=O)O | 96 | 95% (inactive) | 96% (inactive) | 106% (inactive) | 92.6% (inactive) | 3.32% (inactive) | 89.2 | 92.6 | -2.86% (inactive) | 3.5% (inactive)
12 | CCCC(=O)Nc1ccc(NC(=O)c2ccccc2OC)cn1 | 94.5 | 101% (inactive) | 94.5% (inactive) | 100% (inactive) | 92.9% (inactive) | 5.96% (inactive) | 86.9 | 92.9 | -1.17% (inactive) | -4.43% (inactive)
13 | CC1Cc2ccccc2N1C(=O)c1cnsn1 (stereo not given) | 136 | 103% (inactive) | 136% (inactive) | 86.3% (inactive) | 97.8% (inactive) | 10.4% (inactive) | 87.4 | 97.8 | -6.71% (inactive) | -10.8% (inactive)
14 | CCOC(=O)C(NC(=O)CC)(Nc1ccc(S(=O)(=O)Nc2onc(C)c2C)cc1)C(F)(F)F (stereo not given) | 116 | 97.5% (inactive) | 116% (inactive) | 102% (inactive) | 106% (inactive) | 8.86% (inactive) | 97 | 106 | -3.77% (inactive) | -0.48% (inactive)
15 | O=C(CSc1nnc(C2COc3ccccc3O2)o1)N1CCCc2ccccc21 (stereo not given) | 85.5 | 78% (inactive) | 85.5% (inactive) | 60.9% (inactive) | 92.3% (inactive) | -3.22% (inactive) | 95.5 | 92.3 | -5.26% (inactive) | -4% (inactive)
16 | O=C(NCC1CCCO1)c1ccc(N2CCCCC2)nc1 (stereo not given) | 91.5 | 109% (inactive) | 91.5% (inactive) | 113% (inactive) | 90.1% (inactive) | 4.52% (inactive) | 85.6 | 90.1 | 0.26% (inactive) | -2.83% (inactive)

Row | Compound | viability [1] [%] | Her2 level [2] | viability [3] | viability [4] | viability [5] | differential viability (reversal) ([6]; H69AR cells + 2 uM doxorubicin) | viability [6, 9] [%] | viability [6, 10] [%] | inhibition [7] | inhibition [8]
17 | COc1ccc(-c2noc(CN3C(=O)c4ccccc4C3=O)n2)cc1 | 102 | 108% (inactive) | 102% (inactive) | 97.5% (inactive) | 102% (inactive) | 5.23% (inactive) | 96.4 | 102 | -0.92% (inactive) | 11.3% (inactive)
18 | Cn1c(=O)c(C(=S)NC(=O)C2CC2)c(N)n(Cc2ccccc2)c1=O | 70.5 | 74.5% (inactive) | 70.5% (inactive) | 59.9% (inactive) | 78.1% (inactive) | -6.6% (inactive) | 84.7 | 78.1 | -1.05% (inactive) | -3.65% (inactive)
19 | CC(C)(C)N=C1NC(=NC(C)(C)C)c2ccccc21 | 77 | 86% (inactive) | 77% (inactive) | 86% (inactive) | 69.3% (inactive) | -11.5% (inactive) | 80.8 | 69.3 | 0.92% (inactive) | -7.64% (inactive)
20 | COc1ccc2[nH]c(=O)c(CN(Cc3cccs3)Cc3nnnn3C(C)(C)C)cc2c1 | 77.5 | 90% (inactive) | 77.5% (inactive) | 58.7% (inactive) | 73.5% (inactive) | 7.29% (inactive) | 66.2 | 73.5 | -6.13% (inactive) | -0.95% (inactive)
21 | CCOc1cc(NC(=O)c2ccco2)c(OCC)cc1NC(=O)COc1ccccc1C | 67 | 77.5% (inactive) | 67% (inactive) | 60.9% (inactive) | 7.87% (active) | -4.53% (inactive) | 12.4 | 7.87 | -5.6% (inactive) | -6.19% (inactive)
22 | CCCCC(=NCCO)C1=C(O)C(C(=O)OC)C(C)(C)CC1=O (stereo not given) | 90.5 | 93% (inactive) | 90.5% (inactive) | 99.7% (inactive) | 89.5% (inactive) | -0.975% (inactive) | 90.5 | 89.5 | -3.68% (inactive) | -3.81% (inactive)
23 | COCCn1nnnc1C(c1cc2cc(C)cc(C)c2[nH]c1=O)N1CCN(c2ccccc2F)CC1 (stereo not given) | 102 | 81.5% (inactive) | 102% (inactive) | 78.4% (inactive) | 80.9% (inactive) | -5.39% (inactive) | 86.3 | 80.9 | -4% (inactive) | 1.8% (inactive)
24 | CC(=O)n1nc(-c2ccco2)nc1SCc1ccccc1 | 77 | 103% (inactive) | 77% (inactive) | 97.2% (inactive) | 98.7% (inactive) | 14.9% (inactive) | 83.8 | 98.7 | 1.54% (inactive) | 0% (inactive)
25 | Cc1cc(C)nc(N2CCC(C(=O)Nc3ccc4c(c3)CCC4)CC2)n1 | 81.5 | 85% (inactive) | 81.5% (inactive) | 54.9% (inactive) | 103% (inactive) | 7.34% (inactive) | 96 | 103 | -4.74% (inactive) | -2.67% (inactive)
26 | O=C(C1CCC(CNS(=O)(=O)c2cccc3cccnc23)CC1)N1CCCC1 (stereo not given) | 98.5 | 104% (inactive) | 98.5% (inactive) | 99.9% (inactive) | 99.9% (inactive) | 3.37% (inactive) | 96.6 | 99.9 | -1.07% (inactive) | -6.72% (inactive)
27 | CCOc1ccc(/C=N/n2cnnc2)cc1 | 101 | 94.5% (inactive) | 101% (inactive) | 78.8% (inactive) | 96.7% (inactive) | 7.86% (inactive) | 88.9 | 96.7 | -0.52% (inactive) | -3.93% (inactive)
28 | CCN1CCN(C(=O)c2cc3c(=O)n(C)c4ccccc4c3n2C)CC1 | 110 | 94% (inactive) | 110% (inactive) | 88.2% (inactive) | 77.6% (inactive) | -9.27% (inactive) | 86.9 | 77.6 | 0.4% (inactive) | -1.33% (inactive)
29 | Nc1nc2n(n1)C(c1cccc(Cl)c1)CC(c1ccc(F)cc1)N2 (stereo not given) | 86.5 | 97.5% (inactive) | 86.5% (inactive) | 106% (inactive) | 100% (inactive) | -10.5% (inactive) | 111 | 100 | -5.47% (inactive) | -0.83% (inactive)
30 | CCN(CC)c1nc2cc(OC)ccc2cc1C#N | 104 | 80.5% (inactive) | 104% (inactive) | 86.1% (inactive) | 68.2% (inactive) | -14.1% (inactive) | 82.3 | 68.2 | -2.86% (inactive) | -5.24% (inactive)
31 | COCCn1c(CN2CCN(c3ccccc3F)CC2)nc2c1c(=O)n(C)c(=O)n2C | 105 | 138% (inactive) | 105% (inactive) | 84.5% (inactive) | 95.8% (inactive) | 0.255% (inactive) | 95.6 | 95.8 | -1.2% (inactive) | 1.5% (inactive)
32 | Nn1cc(-c2ccccc2)nc1SCC(=O)N1CCN(S(=O)(=O)c2ccccc2)CC1 | 77 | 96% (inactive) | 77% (inactive) | 90.5% (inactive) | 101% (inactive) | -0.4% (inactive) | 102 | 101 | 0.91% (inactive) | -6.56% (inactive)

— PubChem BioAssay
